Source: ChEMBL document CHEMBL3580560, “Isolation, Structural Modification, and HIV Inhibition of Pentacyclic Lupane-Type Triterpenoids from Cassine xylocarpa and Maytenus cuzcoina” (J Nat Prod, 2015)

What was measured:
[1] = Selectivity index, ratio of CC50 for mock-infected human MT2 cells to IC50 for HIV1 NL4.3-Ren infected in human MT2 cells; assay type: functional
[2] = tested on: Human immunodeficiency virus 1; assay: Antiviral activity against HIV1 NL4.3-Ren infected in human MT2 cells assessed as inhibition of viral growth measured 48 hrs post infection by luminometry; assay type: functional, organism-based; conditions: Human immunodeficiency virus 1, NL4.3-Ren, MT2, 48 h
In short: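 MT-2 cells infected with X4-tropic HIV-1 NL4.3-Ren supernatant produced in 293T cells. Fivefold serial dilutions from 100 to 0.032 μM were tested. At 48 h postinfection, cells were lysed and Renilla luciferase RLU were measured. IC50 was fitted from the dose–response curve; values are the mean of at least three independent experiments.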

[3] = Cytotoxicity against mock-infected human MT2 cells assessed as reduction in cell viability incubated for 48 hrs by cell-titer Glo assay; assay type: cell-based
In short: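 Uninfected MT-2 cells received RPMI medium instead of viral supernatant and were treated in parallel with the same fivefold dilutions (100–0.032 μM). […] Values are the mean of at least three independent experiments.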

[4] = tested on: Human immunodeficiency virus 1; assay: Antiviral activity against HIV1 NL4.3-Ren infected in human MT2 cells assessed as inhibition of viral growth at 10 uM measured 48 hrs post infection by luminometry; assay type: functional; conditions: Human immunodeficiency virus 1, NL4.3-Ren, MT2, 48 h

Row | SMILES | Ratio CC50/IC50 [1] | IC50 [2] [µM] | CC50 at 48 h [3] [µM] | inhibition at 10 µM [4] [%]
1 | C=C(C)[C@@H]1CC[C@]2(C)CC[C@]3(C)[C@H](C[C@@H](O)[C@@H]4[C@@]5(C)C=CC(=O)C(C)(C)[C@@H]5CC[C@]43C)[C@@H]12 | 6.9 | 8.7 | 60.4 | > 50
2 | C=C(C)[C@@H]1CC[C@]2(C)CC[C@]3(C)[C@H](C[C@@H](O)[C@@H]4[C@@]5(C)CC[C@@H](O)C(C)(C)[C@@H]5CC[C@]43C)[C@@H]12 | – | – | – | < 50
3 | C=C(CO)[C@@H]1CC[C@]2(C)CC[C@]3(C)[C@H](CC[C@@H]4[C@@]5(C)CC[C@H](O)C(C)(C)[C@@H]5CC[C@]43C)[C@@H]12 | – | – | – | < 50
4 | CC(=O)OC[C@]12CC[C@@H](C(C)(O)CO)[C@@H]1[C@H]1CC[C@@H]3[C@@]4(C)CC[C@H](O)C(C)(C)[C@@H]4CC[C@@]3(C)[C@]1(C)CC2 (stereo partly drawn) | – | – | – | < 50
5 | C=C(C)[C@@H]1CC[C@]2(C)CC[C@]3(C)[C@H](CC[C@@H]4[C@@]5(C)CC[C@H](O)C(C)(C)[C@@H]5CC[C@]43C)[C@@H]12 [LUPEOL] | – | – | – | < 50
6 | C=C(CCl)[C@@H]1CC[C@]2(C)CC[C@]3(C)[C@H](C[C@@H](OC(C)=O)[C@@H]4[C@@]5(C)CCC(=O)C(C)(C)[C@@H]5CC[C@]43C)[C@@H]12 | – | – | – | < 50
7 | C=C(C)[C@@H]1CC[C@]2(C)CC[C@]3(C)[C@H](CC[C@@H]4[C@@]5(C)CC(Br)C(=O)C(C)(C)[C@@H]5CC[C@]43C)[C@@H]12 (stereo partly drawn) | – | – | – | < 50
8 | C=C(C)[C@@H]1CC[C@]2(COC(=O)C(C)(C)C)CC[C@]3(C)[C@H](CC[C@@H]4[C@@]5(C)CC[C@H](O)C(C)(C)[C@@H]5CC[C@]43C)[C@@H]12 | – | – | – | < 50
9 | C=C(C)[C@@H]1CC[C@]2(CO)CC[C@]3(C)[C@H](CC[C@@H]4[C@@]5(C)CCC(=O)C(C)(C)[C@@H]5CC[C@]43C)[C@@H]12 [BETULONE] | >24.5 | 4.1 | > 100 | > 50
10 | C=C(C)[C@@H]1CC[C@]2(C)CC[C@]3(C)[C@H](CC[C@@H]4[C@@]5(C)[C@H](O)C[C@H](O)C(C)(C)[C@@H]5CC[C@]43C)[C@@H]12 | – | – | – | < 50
11 | C=C(C(=O)O)[C@@H]1CC[C@]2(C)CC[C@]3(C)[C@H](CC[C@@H]4[C@@]5(C)CCC(=O)C(C)(C)[C@@H]5CC[C@]43C)[C@@H]12 | – | 100 | > 100 | > 50
12 | C=C(C)[C@@H]1CC[C@]2(COC(=O)c3ccc(Br)cc3)CC[C@]3(C)[C@H](CC[C@@H]4[C@@]5(C)CC[C@H](O)C(C)(C)[C@@H]5CC[C@]43C)[C@@H]12 | – | – | – | < 50
13 | C=C(C)[C@@H]1CC[C@]2(C)CC[C@]3(C)[C@H](CC[C@@H]4[C@@]5(C)CCC(=O)C(C)(C)[C@@H]5CC[C@]43C)[C@@H]12 [LUPENONE] | – | – | – | < 50
14 | C=C(C)[C@@H]1CC[C@]2(CO)CC[C@]3(C)[C@H](C[C@@H](O)[C@@H]4[C@@]5(C)CCC(=O)C(C)(C)[C@@H]5CC[C@]43C)[C@@H]12 | – | – | – | < 50
15 | CC(C)[C@@H]1CC[C@]2(C)CC[C@]3(C)[C@@H](CC[C@@H]4[C@@]5(C)CC[C@H](OC(=O)/C=C/c6ccc(O)c(O)c6)C(C)(C)[C@@H]5CC[C@]43C)[C@@H]12 | – | – | – | < 50
16 | C=C(C)[C@@H]1CC[C@]2(COC(=O)c3cccc4ccccc34)CC[C@]3(C)[C@H](CC[C@@H]4[C@@]5(C)CC[C@H](OC(=O)c6cccc7ccccc67)C(C)(C)[C@@H]5CC[C@]43C)[C@@H]12 | – | – | – | < 50
17 | C=C(CCl)[C@@H]1CC[C@]2(C)CC[C@]3(C)[C@H](C[C@@H](OC(C)=O)[C@@H]4[C@@]5(C)C=CC(=O)C(C)(C)[C@@H]5CC[C@]43C)[C@@H]12 | – | – | – | < 50
18 | C=C(COC(C)=O)[C@@H]1CC[C@]2(C)CC[C@]3(C)[C@H](CC[C@@H]4[C@@]5(C)CCC(=O)C(C)(C)[C@@H]5CC[C@]43C)[C@@H]12 | 2.8 | 13.1 | 36.2 | > 50
19 | C=C(CO)[C@@H]1CC[C@]2(C)CC[C@]3(C)[C@H](CC[C@@H]4[C@@]5(C)CCC(=O)C(C)(C)[C@@H]5[C@H](O)C[C@]43C)[C@@H]12 | 2.1 | 9.5 | 20 | > 50
20 | C=C(C)[C@@H]1CC[C@]2(COC(=O)CCCCCCC)CC[C@]3(C)[C@H](CC[C@@H]4[C@@]5(C)CC[C@H](OC(=O)CCCCCCC)C(C)(C)[C@@H]5CC[C@]43C)[C@@H]12 | – | – | – | < 50

Row | SMILES | Ratio CC50/IC50 [1] | IC50 [2] [µM] | CC50 at 48 h [3] [µM] | inhibition at 10 µM [4] [%]
21 | C=C(C)[C@@H]1CC[C@]2(C)CC[C@]3(C)[C@H](CC[C@@H]4[C@@]5(CO)CC[C@H](O)C(C)(C)[C@@H]5CC[C@]43C)[C@@H]12 | 2.9 | 6.9 | 20 | > 50
22 | C=C(CO)[C@@H]1CC[C@]2(C)CC[C@]3(C)[C@H](CC[C@@H]4[C@@]5(C)CCC(=O)C(C)(C)[C@@H]5CC[C@]43C)[C@@H]12 | – | – | – | < 50
23 | C=C(C)[C@@H]1CC[C@]2(CO)CC[C@]3(C)[C@H](CC[C@@H]4[C@@]5(C)CC[C@H](O)C(C)(C)[C@@H]5CC[C@]43C)[C@@H]12 [BETULIN] | – | – | – | < 50
24 | C=C(C)[C@@H]1CC[C@]2(COC(=O)CCCCCCC)CC[C@]3(C)[C@H](CC[C@@H]4[C@@]5(C)CC[C@H](O)C(C)(C)[C@@H]5CC[C@]43C)[C@@H]12 | – | – | – | < 50
25 | C=C(C)[C@@H]1CC[C@]2(C)CC[C@]3(C)[C@@H](C[C@@H](O)[C@@H]4[C@@]5(C)CCC(=O)C(C)(C)[C@@H]5CC[C@]43C)[C@@H]12 [RIGIDENOL] | – | – | – | < 50
26 | C=C(C)[C@@H]1CC[C@]2(COC(C)=O)CC[C@]3(C)[C@H](CC[C@@H]4[C@@]5(C)CC[C@H](OC(C)=O)C(C)(C)[C@@H]5CC[C@]43C)[C@@H]12 [BETULIN DIACETATE] | – | – | – | < 50
27 | CC(C)(O)[C@@H]1CC[C@]2(C)CC[C@]3(C)[C@H](CC[C@@H]4[C@@]5(C)CCC(=O)C(C)(C)[C@@H]5[C@H](O)C[C@]43C)[C@@H]12 | >14.3 | 7 | > 100 | > 50
28 | C=C(C)[C@@H]1CC[C@]2(CO)CC[C@]3(C)[C@H](CC[C@@H]4[C@@]5(C)[C@H](O)C[C@@H](O)C(C)(C)[C@@H]5CC[C@]43C)[C@@H]12 | – | – | – | < 50
29 | CC(C)(O)[C@@H]1CC[C@]2(C)CC[C@]3(C)[C@H](CC[C@@H]4[C@@]5(C)CC[C@H](O)C(C)(C)[C@@H]5[C@H](O)C[C@]43C)[C@@H]12 | – | – | – | < 50
30 | C=C(C)[C@@H]1CC[C@]2(C(=O)O)CC[C@]3(C)[C@H](CC[C@@H]4[C@@]5(C)CC[C@H](OC(=O)CC(C)(C)C(=O)O)C(C)(C)[C@@H]5CC[C@]43C)[C@@H]12 [BEVIRIMAT] | >1000 | 0.01 | > 10 | > 50
31 | C=C(COC(C)=O)[C@@H]1CC[C@]2(C)CC[C@]3(C)[C@H](CC[C@@H]4[C@@]5(C)CC[C@H](OC(C)=O)C(C)(C)[C@@H]5CC[C@]43C)[C@@H]12 | – | – | – | < 50
32 | C=C(C)[C@@H]1CC[C@]2(COC(C)=O)CC[C@]3(C)[C@H](CC[C@@H]4[C@@]5(C)CC[C@H](O)C(C)(C)[C@@H]5CC[C@]43C)[C@@H]12 | – | – | – | < 50
33 | C=C(C)[C@@H]1CC[C@]2(CO[Si](C)(C)C(C)(C)C)CC[C@]3(C)[C@H](CC[C@@H]4[C@@]5(C)CC[C@H](O)C(C)(C)[C@@H]5CC[C@]43C)[C@@H]12 | – | – | – | < 50
34 | C=C(C)[C@@H]1CC[C@]2(C)CC[C@]3(C)[C@@H](CC[C@@H]4[C@@]5(C)C=CC(=O)C(C)(C)[C@@H]5CC[C@]43C)[C@@H]12 [GLOCHIDONE] | – | – | – | < 50
35 | C=C(C)[C@@H]1CC[C@]2(CO)CC[C@]3(C)[C@H](CC[C@@H]4[C@@]5(C)CC[C@H](OC(=O)/C=C/c6ccc(O)c(O)c6)C(C)(C)[C@@H]5CC[C@]43C)[C@@H]12 | – | – | – | < 50
36 | C=C(C)[C@@H]1CC[C@]2(C)CC[C@]3(C)[C@H](C[C@@H](OC(C)=O)[C@@H]4[C@@]5(C)CCC(=O)C(C)(C)[C@@H]5CC[C@]43C)[C@@H]12 | – | – | – | < 50
37 | C=C(C)[C@@H]1CC[C@]2(COS(=O)(=O)c3ccc(C)cc3)CC[C@]3(C)[C@H](CC[C@@H]4[C@@]5(C)CC[C@H](O)C(C)(C)[C@@H]5CC[C@]43C)[C@@H]12 | – | – | – | < 50
38 | CC(=O)OC[C@]12CC[C@@H]([C@]3(C)CO3)[C@@H]1[C@H]1CC[C@@H]3[C@@]4(C)CC[C@H](O)C(C)(C)[C@@H]4CC[C@@]3(C)[C@]1(C)CC2 | – | – | – | < 50
39 | C=C(C)[C@@H]1CC[C@]2(COC(=O)c3ccccc3)CC[C@]3(C)[C@H](CC[C@@H]4[C@@]5(C)CC[C@H](O)C(C)(C)[C@@H]5CC[C@]43C)[C@@H]12 | – | – | – | < 50
40 | C=C(C)[C@@H]1CC[C@]2(COC(=O)c3cccc4ccccc34)CC[C@]3(C)[C@H](CC[C@@H]4[C@@]5(C)CC[C@H](O)C(C)(C)[C@@H]5CC[C@]43C)[C@@H]12 | – | – | – | < 50
